The source made the active and inactive calls. The calls are words filed in the database; no cut-off is given here.
Experiments:
[1] = system: DU-145; test: Cytotoxicity against human DU145 cells at 50 uM after 48 hrs by SRB assay; assay type: functional; settings: DU-145, 48 h, read-out: GI
[2] = system: HEp-2; test: Cytotoxicity against human Hep2 cells at 10 uM after 48 hrs by SRB assay; assay type: functional; settings: HEp-2, 48 h, read-out: GI
[3] = system: THP-1; test: Inhibition of cell invasion in human THP1 cells at 1 to 30 uM after 24 hrs by wound-healing assay; assay type: functional, cell-based
Outline: (§1)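 THP-1 monolayers (3×10⁵ cells/mL/well) were scratched with a pipette tip and washed three times with PBS. Test samples were added for 24 h, then fresh medium was added until the control wound healed. Wounds were imaged with a 10× objective at 0 h and 24 h. Migration was quantified as the distance between wound edges.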

[4] = system: CV-1; test: Induction of apoptosis in african green monkey CV1 cells assessed as DNA ladder formation at 10 to 60 uM after 24 hrs by DNA agarose gel electrophoresis; assay type: cell-based; settings: chlorocebus aethiops, cv-1, 24 h
Outline: (§2)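 DNA fragmentation assay in HL-60 cells (2 × 10⁶ cells/well) or CV-1 cells, treated for 24 h. Cells were lysed in Tris–HCl pH 8.0/NaCl/EDTA/Triton X-100 with proteinase K (200 µg/mL) at 50 °C for 1 h, then DNase-free RNase for 90 min. DNA was phenol:chloroform extracted and ethanol precipitated. Gels were 1% agarose in TAE at 80 V for 1.5 h. Camptothecin (5 µM, 6 h) served as positive control in HL-60.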

[5] = system: PC-3; test: Cytotoxicity against human PC3 cells at 30 uM after 48 hrs by SRB assay; assay type: functional; settings: PC-3, 48 h, read-out: GI
[6] = system: DU-145; test: Cytotoxicity against human DU145 cells at 30 uM after 48 hrs by SRB assay; assay type: functional; settings: DU-145, 48 h, read-out: GI
[7] = system: THP-1; test: Inhibition of colony formation in human THP1 cells using crystal violet staining after 24 hrs by clonogenic assay; assay type: functional, cell-based
Outline: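 THP-1 cells from log-phase culture were plated at clonogenic dilution. After 24 h they were treated for 24 h, then incubated for at least six potential divisions (colonies >50 cells). Colonies were fixed and stained with 6% glutaraldehyde plus 0.5% crystal violet for 30 min, washed with water and air-dried.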

[8] = system: A549; test: Cytotoxicity against human A549 cells at 30 uM after 48 hrs by SRB assay; assay type: functional; settings: A549, 48 h, read-out: GI
[9] = system: THP-1; test: Cytotoxicity against human THP1 cells at 10 uM after 48 hrs by SRB assay; assay type: functional; settings: THP-1, 48 h, read-out: GI
[10] = system: MCF7; test: Cytotoxicity against human MCF7 cells at 30 uM after 48 hrs by SRB assay; assay type: functional; settings: MCF7, 48 h, read-out: GI
[11] = system: MCF7; test: Cytotoxicity against human MCF7 cells at 10 uM after 48 hrs by SRB assay; assay type: functional; settings: MCF7, 48 h, read-out: GI
[12] = system: PC-3; test: Cytotoxicity against human PC3 cells at 10 uM after 48 hrs by SRB assay; assay type: functional; settings: PC-3, 48 h, read-out: GI
[13] = system: HL-60; test: Cytotoxicity against human HL60 cells at 10 uM after 48 hrs by SRB assay; assay type: functional; settings: HL-60, 48 h, read-out: GI
[14] = system: HCT-15; test: Cytotoxicity against human HCT15 cells at 10 uM after 48 hrs by SRB assay; assay type: functional; settings: HCT-15, 48 h, read-out: GI
[15] = system: HL-60; test: Induction of apoptosis in human HL60 cells assessed as change in mitochondrial membrane potential after 24 hrs using rhodamine-123 staining by fluorescence based confocal microscopy analysis; assay type: functional, cell-based
Outline: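 HL-60 cells (6 × 10⁴/mL/well) were treated for 24 h. Rhodamine-123 (1 µM) was added in serum-free medium 30 min before the end, in the dark. Cells were then washed and resuspended in PBS. Fluorescence loss was viewed by confocal microscopy with 488 nm laser excitation. Each experiment was done twice.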

[16] = system: HEp-2; test: Cytotoxicity against human Hep2 cells at 50 uM after 48 hrs by SRB assay; assay type: functional; settings: HEp-2, 48 h, read-out: GI
[17] = system: HL-60; test: Cytotoxicity against human HL60 cells at 30 uM after 48 hrs by SRB assay; assay type: functional; settings: HL-60, 48 h, read-out: GI
[18] = system: A549; test: Cytotoxicity against human A549 cells at 10 uM after 48 hrs by SRB assay; assay type: functional; settings: A549, 48 h, read-out: GI
[19] = system: HL-60; test: Cytotoxicity against human HL60 cells at 50 uM after 48 hrs by SRB assay; assay type: functional; settings: HL-60, 48 h, read-out: GI
[20] = system: DU-145; test: Cytotoxicity against human DU145 cells at 10 uM after 48 hrs by SRB assay; assay type: functional; settings: DU-145, 48 h, read-out: GI
[21] = system: HCT-15; test: Cytotoxicity against human HCT15 cells at 50 uM after 48 hrs by SRB assay; assay type: functional; settings: HCT-15, 48 h, read-out: GI
[22] = system: THP-1; test: Cytotoxicity against human THP1 cells after 48 hrs by SRB assay; assay type: functional, cell-based; settings: THP-1, 48 h
[23] = system: HL-60; test: Cytotoxicity against human HL60 cells after 48 hrs by SRB assay; assay type: functional, cell-based; settings: HL-60, 48 h
[24] = system: HEp-2; test: Cytotoxicity against human Hep2 cells at 30 uM after 48 hrs by SRB assay; assay type: functional; settings: HEp-2, 48 h, read-out: GI
[25] = system: HCT-15; test: Cytotoxicity against human HCT15 cells after 48 hrs by SRB assay; assay type: functional, cell-based; settings: HCT-15, 48 h
[26] = system: SF-295; test: Cytotoxicity against human SF295 cells at 10 uM after 48 hrs by SRB assay; assay type: functional; settings: SF-295, 48 h, read-out: GI
[27] = system: HL-60; test: Ratio of betulinic acid IC50 to compound IC50 for human HL60 cells; assay type: functional
[28] = system: PC-3; test: Cytotoxicity against human PC3 cells after 48 hrs by SRB assay; assay type: functional, cell-based; settings: PC-3, 48 h
[29] = system: THP-1; test: Cytotoxicity against human THP1 cells at 50 uM after 48 hrs by SRB assay; assay type: functional; settings: THP-1, 48 h, read-out: GI
[30] = system: SF-295; test: Cytotoxicity against human SF295 cells at 30 uM after 48 hrs by SRB assay; assay type: functional; settings: SF-295, 48 h, read-out: GI
[31] = system: HEp-2; test: Cytotoxicity against human Hep2 cells after 48 hrs by SRB assay; assay type: functional, cell-based; settings: HEp-2, 48 h
[32] = system: PC-3; test: Cytotoxicity against human PC3 cells at 50 uM after 48 hrs by SRB assay; assay type: functional; settings: PC-3, 48 h, read-out: GI
[33] = system: DU-145; test: Cytotoxicity against human DU145 cells after 48 hrs by SRB assay; assay type: functional, cell-based; settings: DU-145, 48 h
[34] = system: HL-60; test: Induction of apoptosis in human HL60 cells assessed as DNA ladder formation at 20 to 30 uM after 24 hrs by DNA agarose gel electrophoresis; assay type: functional, cell-based; outline: as §2
[35] = system: HCT-15; test: Cytotoxicity against human HCT15 cells at 30 uM after 48 hrs by SRB assay; assay type: functional; settings: HCT-15, 48 h, read-out: GI
[36] = system: HL-60; test: Induction of apoptosis in human HL60 cells assessed as DNA ladder formation after 24 hrs by DNA agarose gel electrophoresis; assay type: functional; outline: as §2
[37] = system: SF-295; test: Cytotoxicity against human SF295 cells after 48 hrs by SRB assay; assay type: functional, cell-based; settings: SF-295, 48 h
[38] = system: A549; test: Cytotoxicity against human A549 cells after 48 hrs by SRB assay; assay type: functional, cell-based; settings: A549, 48 h
[39] = system: THP-1; test: Inhibition of cell migration in human THP1 cells at 1 to 30 uM after 24 hrs by wound-healing assay; assay type: functional, cell-based; outline: as §1
[40] = system: MCF7; test: Cytotoxicity against human MCF7 cells after 48 hrs by SRB assay; assay type: functional, cell-based; settings: MCF7, 48 h
[41] = system: MCF7; test: Cytotoxicity against human MCF7 cells at 50 uM after 48 hrs by SRB assay; assay type: functional; settings: MCF7, 48 h, read-out: GI
[42] = system: THP-1; test: Cytotoxicity against human THP1 cells at 30 uM after 48 hrs by SRB assay; assay type: functional; settings: THP-1, 48 h, read-out: GI
[43] = system: SF-295; test: Cytotoxicity against human SF295 cells at 50 uM after 48 hrs by SRB assay; assay type: functional; settings: SF-295, 48 h, read-out: GI
[44] = system: A549; test: Cytotoxicity against human A549 cells at 50 uM after 48 hrs by SRB assay; assay type: functional; settings: A549, 48 h, read-out: GI

SMILES: C=C(C)[C@@H]1CC[C@]2(C(=O)O)CC[C@]3(C)[C@H](CC[C@@H]4[C@@]5(C)CC[C@H](OCc6cn(-c7cccc8c(O)cccc78)nn6)C(C)(C)[C@@H]5CC[C@]43C)[C@@H]12
- inhibition of growth at 50 µM [1]: 86%
- inhibition of growth at 10 µM [2]: 45%
- inhibition [3]: Active
- Activity [4]: Non-toxic
- inhibition of growth at 30 µM [5]: 61%
- inhibition of growth at 30 µM [6]: 69%
- inhibition [7]: Dose-dependent effect
- inhibition of growth at 30 µM [8]: 60%
- inhibition of growth at 10 µM [9]: 51%
- inhibition of growth at 30 µM [10]: 63%
- inhibition of growth at 10 µM [11]: 51%
- inhibition of growth at 10 µM [12]: 35%
- inhibition of growth at 10 µM [13]: 63%
- inhibition of growth at 10 µM [14]: 40%
- Activity [15]: Dose-dependent effect
- inhibition of growth at 50 µM [16]: 74%
- inhibition of growth at 30 µM [17]: 95%
- inhibition of growth at 10 µM [18]: 42%
- inhibition of growth at 50 µM [19]: 98%
- inhibition of growth at 10 µM [20]: 38%
- inhibition of growth at 50 µM [21]: 72%
- IC50 [22]: 8 µM
- IC50 [23]: 3.5 µM
- inhibition of growth at 30 µM [24]: 63%
- IC50 [25]: 15 µM
- inhibition of growth at 10 µM [26]: 18%
- Ratio IC50 [27]: 5
- IC50 [28]: 16 µM
- inhibition of growth at 50 µM [29]: 92%
- inhibition of growth at 30 µM [30]: 61%
- IC50 [31]: 13 µM
- inhibition of growth at 50 µM [32]: 94%
- IC50 [33]: 14 µM
- Activity [34]: Active
- inhibition of growth at 30 µM [35]: 64%
- Activity [36]: Dose-dependent effect
- MED [36]: 20 µM
- IC50 [37]: 25 µM
- IC50 [38]: 16 µM
- inhibition [39]: Active
- IC50 [40]: 9 µM
- inhibition of growth at 50 µM [41]: 82%
- inhibition of growth at 30 µM [42]: 82%
- inhibition of growth at 50 µM [43]: 87%
- inhibition of growth at 50 µM [44]: 72%
